Source: ChEMBL document CHEMBL2057083, “Development of new carbon-11 labelled radiotracers for imaging GABAA- and GABAB-benzodiazepine receptors” (Bioorg Med Chem, 2012)
One block for each molecule: values may come before it.

Experiments:
[1] = Lipophilicity, log D in octanol/buffer at pH 7.4 by shake-flask method
Rattus norvegicus [2] = assay: Biodistribution in Sprague-Dawley rat hipothalamus at 37 MBq, iv measured 60 mins post injection; format: ADME, organism-based, Hypothalamus; conditions: in vivo, 1 h
Procedure, shortened: (§1)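 Conscious rats received the radiotracer by tail-vein injection and were killed by decapitation at the stated time. Brains were removed, and regions were excised, blotted, weighed and counted for radioactivity. Uptake is given as decay-corrected %ID/g.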

Blood [3] = assay: Biodistribution in Sprague-Dawley rat blood at 37 MBq, iv measured 30 mins post injection; format: ADME, organism-based; conditions: in vivo, 0.5 h
Striatum [4] = assay: Biodistribution in Sprague-Dawley rat striatum at 37 MBq, iv measured 2 mins post injection; format: ADME, organism-based; conditions: in vivo
Thalamus [5] = assay: Biodistribution in Sprague-Dawley rat thalamus at 37 MBq, iv measured 5 mins post injection; format: ADME, organism-based; conditions: in vivo; procedure, shortened: as §1
Cerebellum [6] = assay: Biodistribution in Sprague-Dawley rat cerebellum at 37 MBq, iv measured 30 mins post injection; format: ADME, organism-based; conditions: in vivo, 0.5 h
Rattus norvegicus [7] = assay: Biodistribution in Sprague-Dawley rat hipothalamus at 37 MBq, iv measured 30 mins post injection; format: ADME, organism-based, Hypothalamus; conditions: in vivo, 0.5 h; procedure, shortened: as §1
Hippocampus [8] = assay: Biodistribution in Sprague-Dawley rat hippocampus at 37 MBq, iv measured 30 mins post injection; format: ADME, organism-based; conditions: in vivo, 0.5 h
Brain [9] = assay: Biodistribution in Sprague-Dawley rat rest of brain at 37 MBq, iv measured 30 mins post injection; format: ADME, organism-based; conditions: in vivo, 0.5 h
Brain [10] = assay: Biodistribution in Sprague-Dawley rat rest of brain at 37 MBq, iv measured 15 mins post injection; format: ADME, organism-based; conditions: in vivo, 0.25 h
Striatum [11] = assay: Biodistribution in Sprague-Dawley rat striatum at 37 MBq, iv measured 30 mins post injection; format: ADME, organism-based; conditions: in vivo, 0.5 h
Blood [12] = assay: Biodistribution in Sprague-Dawley rat blood at 37 MBq, iv measured 60 mins post injection; format: ADME, organism-based; conditions: in vivo, 1 h
Rattus norvegicus [13] = assay: Biodistribution in Sprague-Dawley rat cortex (rest) at 37 MBq, iv measured 60 mins post injection; format: ADME, organism-based; conditions: in vivo, 1 h
Hippocampus [14] = assay: Biodistribution in Sprague-Dawley rat hippocampus at 37 MBq, iv measured 5 mins post injection; format: ADME, organism-based; conditions: in vivo
Rattus norvegicus [15] = assay: Biodistribution in Sprague-Dawley rat hipothalamus at 37 MBq, iv measured 5 mins post injection; format: ADME, organism-based, Hypothalamus; conditions: in vivo; procedure, shortened: as §1
Thalamus [16] = assay: Biodistribution in Sprague-Dawley rat thalamus at 37 MBq, iv measured 2 mins post injection; format: ADME, organism-based; conditions: in vivo
Cerebellum [17] = assay: Biodistribution in Sprague-Dawley rat cerebellum at 37 MBq, iv measured 60 mins post injection; format: ADME, organism-based; conditions: in vivo, 1 h
Rattus norvegicus [18] = assay: Biodistribution in Sprague-Dawley rat hipothalamus at 37 MBq, iv measured 15 mins post injection; format: ADME, organism-based, Hypothalamus; conditions: in vivo, 0.25 h; procedure, shortened: as §1
Thalamus [19] = assay: Biodistribution in Sprague-Dawley rat thalamus at 37 MBq, iv measured 15 mins post injection; format: ADME, organism-based; conditions: in vivo, 0.25 h; procedure, shortened: as §1
Striatum [20] = assay: Biodistribution in Sprague-Dawley rat striatum at 37 MBq, iv measured 60 mins post injection; format: ADME, organism-based; conditions: in vivo, 1 h
Blood [21] = assay: Biodistribution in Sprague-Dawley rat blood at 37 MBq, iv measured 5 mins post injection; format: ADME, organism-based; conditions: in vivo
Hippocampus [22] = assay: Biodistribution in Sprague-Dawley rat hippocampus at 37 MBq, iv measured 60 mins post injection; format: ADME, organism-based; conditions: in vivo, 1 h
Hippocampus [23] = assay: Biodistribution in Sprague-Dawley rat hippocampus at 37 MBq, iv measured 15 mins post injection; format: ADME, organism-based; conditions: in vivo, 0.25 h
Brain [24] = assay: Biodistribution in Sprague-Dawley rat rest of brain at 37 MBq, iv measured 60 mins post injection; format: ADME, organism-based; conditions: in vivo, 1 h
Cerebellum [25] = assay: Biodistribution in Sprague-Dawley rat cerebellum at 37 MBq, iv measured 2 mins post injection; format: ADME, organism-based; conditions: in vivo
Rattus norvegicus [26] = assay: Biodistribution in Sprague-Dawley rat cortex (rest) at 37 MBq, iv measured 5 mins post injection; format: ADME, organism-based; conditions: in vivo
Rattus norvegicus [27] = assay: Biodistribution in Sprague-Dawley rat cortex (front) at 37 MBq, iv measured 15 mins post injection; format: ADME, organism-based; conditions: in vivo, 0.25 h
Rattus norvegicus [28] = assay: Biodistribution in Sprague-Dawley rat cortex (front) at 37 MBq, iv measured 30 mins post injection; format: ADME, organism-based; conditions: in vivo, 0.5 h
Thalamus [29] = assay: Biodistribution in Sprague-Dawley rat thalamus at 37 MBq, iv measured 30 mins post injection; format: ADME, organism-based; conditions: in vivo, 0.5 h; procedure, shortened: as §1
Rattus norvegicus [30] = assay: Biodistribution in Sprague-Dawley rat cortex (rest) at 37 MBq, iv measured 15 mins post injection; format: ADME, organism-based; conditions: in vivo, 0.25 h
Cerebellum [31] = assay: Biodistribution in Sprague-Dawley rat cerebellum at 37 MBq, iv measured 15 mins post injection; format: ADME, organism-based; conditions: in vivo, 0.25 h
Rattus norvegicus [32] = assay: Biodistribution in Sprague-Dawley rat cortex (rest) at 37 MBq, iv measured 2 mins post injection; format: ADME, organism-based; conditions: in vivo
Rattus norvegicus [33] = assay: Biodistribution in Sprague-Dawley rat cortex (front) at 37 MBq, iv measured 5 mins post injection; format: ADME, organism-based; conditions: in vivo
Rattus norvegicus [34] = assay: Biodistribution in Sprague-Dawley rat cortex (front) at 37 MBq, iv measured 60 mins post injection; format: ADME, organism-based; conditions: in vivo, 1 h
Striatum [35] = assay: Biodistribution in Sprague-Dawley rat striatum at 37 MBq, iv measured 15 mins post injection; format: ADME, organism-based; conditions: in vivo, 0.25 h
Brain [36] = assay: Biodistribution in Sprague-Dawley rat rest of brain at 37 MBq, iv measured 2 mins post injection; format: ADME, organism-based; conditions: in vivo
Rattus norvegicus [37] = assay: Biodistribution in Sprague-Dawley rat cortex (rest) at 37 MBq, iv measured 30 mins post injection; format: ADME, organism-based; conditions: in vivo, 0.5 h
Rattus norvegicus [38] = assay: Biodistribution in Sprague-Dawley rat hipothalamus at 37 MBq, iv measured 2 mins post injection; format: ADME, organism-based, Hypothalamus; conditions: in vivo
Thalamus [39] = assay: Biodistribution in Sprague-Dawley rat thalamus at 37 MBq, iv measured 60 mins post injection; format: ADME, organism-based; conditions: in vivo, 1 h; procedure, shortened: as §1
Blood [40] = assay: Biodistribution in Sprague-Dawley rat blood at 37 MBq, iv measured 15 mins post injection; format: ADME, organism-based; conditions: in vivo, 0.25 h
Brain [41] = assay: Biodistribution in Sprague-Dawley rat rest of brain at 37 MBq, iv measured 5 mins post injection; format: ADME, organism-based; conditions: in vivo
Striatum [42] = assay: Biodistribution in Sprague-Dawley rat striatum at 37 MBq, iv measured 5 mins post injection; format: ADME, organism-based; conditions: in vivo
Cerebellum [43] = assay: Biodistribution in Sprague-Dawley rat cerebellum at 37 MBq, iv measured 5 mins post injection; format: ADME, organism-based; conditions: in vivo
Blood [44] = assay: Biodistribution in Sprague-Dawley rat blood at 37 MBq, iv measured 2 mins post injection; format: ADME, organism-based; conditions: in vivo
Hippocampus [45] = assay: Biodistribution in Sprague-Dawley rat hippocampus at 37 MBq, iv measured 2 mins post injection; format: ADME, organism-based; conditions: in vivo
Rattus norvegicus [46] = assay: Biodistribution in Sprague-Dawley rat cortex (front) at 37 MBq, iv measured 2 mins post injection; format: ADME, organism-based; conditions: in vivo

- logD [1]: 4.12
Compound: Cc1nc(O[11CH3])ccc1-c1cccc2c(N)c3c(nc12)CN(C1CCC1)C3=O

- Drug uptake (Rattus norvegicus [2]): 0.11 % ID/g
- logD [1]: 3.2
- Drug uptake (Blood [3]): 0.09 % ID/g
- Drug uptake (Striatum [4]): 0.1 % ID/g
- Drug uptake (Thalamus [5]): 0.12 % ID/g
- Drug uptake (Cerebellum [6]): 0.13 % ID/g
- Drug uptake (Rattus norvegicus [7]): 0.1 % ID/g
- Drug uptake (Hippocampus [8]): 0.11 % ID/g
- Drug uptake (Brain [9]): 0.12 % ID/g
- Drug uptake (Brain [10]): 0.11 % ID/g
- Drug uptake (Striatum [11]): 0.12 % ID/g
- Drug uptake (Blood [12]): 0.13 % ID/g
- Drug uptake (Rattus norvegicus [13]): 0.13 % ID/g
- Drug uptake (Hippocampus [14]): 0.1 % ID/g
- Drug uptake (Rattus norvegicus [15]): 0.11 % ID/g
- Drug uptake (Thalamus [16]): 0.1 % ID/g
- Drug uptake (Cerebellum [17]): 0.11 % ID/g
- Drug uptake (Rattus norvegicus [18]): 0.1 % ID/g
- Drug uptake (Thalamus [19]): 0.13 % ID/g
- Drug uptake (Striatum [20]): 0.11 % ID/g
- Drug uptake (Blood [21]): 0.12 % ID/g
- Drug uptake (Hippocampus [22]): 0.11 % ID/g
- Drug uptake (Hippocampus [23]): 0.1 % ID/g
- Drug uptake (Brain [24]): 0.11 % ID/g
- Drug uptake (Cerebellum [25]): 0.13 % ID/g
- Drug uptake (Rattus norvegicus [26]): 0.13 % ID/g
- Drug uptake (Rattus norvegicus [27]): 0.14 % ID/g
- Drug uptake (Rattus norvegicus [28]): 0.14 % ID/g
- Drug uptake (Thalamus [29]): 0.12 % ID/g
- Drug uptake (Rattus norvegicus [30]): 0.13 % ID/g
- Drug uptake (Cerebellum [31]): 0.12 % ID/g
- Drug uptake (Rattus norvegicus [32]): 0.13 % ID/g
- Drug uptake (Rattus norvegicus [33]): 0.13 % ID/g
- Drug uptake (Rattus norvegicus [34]): 0.13 % ID/g
- Drug uptake (Striatum [35]): 0.12 % ID/g
- Drug uptake (Brain [36]): 0.1 % ID/g
- Drug uptake (Rattus norvegicus [37]): 0.13 % ID/g
- Drug uptake (Rattus norvegicus [38]): 0.11 % ID/g
- Drug uptake (Thalamus [39]): 0.14 % ID/g
- Drug uptake (Blood [40]): 0.87 % ID/g
- Drug uptake (Brain [41]): 0.11 % ID/g
- Drug uptake (Striatum [42]): 0.11 % ID/g
- Drug uptake (Cerebellum [43]): 0.14 % ID/g
- Drug uptake (Blood [44]): 0.18 % ID/g
- Drug uptake (Hippocampus [45]): 0.08 % ID/g
- Drug uptake (Rattus norvegicus [46]): 0.12 % ID/g
Compound: CC(NCCC(c1ccccc1)c1ccccc1)c1ccc(O[11CH3])c(Cl)c1 (racemic)
